This is a sample that favours compounds with a hit; in the whole collection about 3.5% have one here.
Thrombin inh = blocks human thrombin protease activity; P00734; alpha-thrombin, Boc-VPR-AMC fluorogenic substrate cleavage; inhibition, % at 5 µM; actives 0.26% (n = 220,000); AID 1046;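 active means inhibition at or above 40%; inactive means inhibition below 40%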;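 further: 0% = enzyme with no compound and 100% = wells without enzyme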
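Material: Human alpha-thrombin protein | Buffer or medium: pH 7.5 Tris-saline with Tween 20 | Reagent: Boc-VPR-AMC substrate, 15 µM final | Schedule: Reaction at ambient temperature | Detection: AMC fluorescence at 355 nm excitation and 460 nm emission | Evaluation: Percent inhibition scaled between no-compound controls and no-enzyme blanks | Controls: no-compound enzyme wells and no-enzyme blanks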
STAT3 act = increases IL-6 driven STAT3 reporter signal; actives 0.91% (n = 190,000); activation (% of control), % at 5.6 µM; U3A cells, IL-6 STAT3-luciferase reporter, luminescence; 100% = signal with IL-6 EC80 alone;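 active means activation above the screen-wide mean of compound activation plus 3 SD, cut at about 130% in these data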;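 further: 0% = background luminescence of wells with medium and substrate only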
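Material: human U3A cells carrying STAT3-luciferase construct. Measured by: reporter luminescence signal. Timing: compound 1 h, then IL-6 6 h at 37 °C.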
hK5 inh = inhibitors of human kallikrein 5 | actives 0.59% (n = 210,000) | AID 873 | recombinant hK5, fluorogenic AMC substrate cleavage | inhibition, % at 5 µM | Q9Y337;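 active means inhibition of 40% or more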;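 further: 0% = enzyme controls without compound and 100% = no-enzyme blanks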
Target sequence (Q9Y337 67-293 limits assumed): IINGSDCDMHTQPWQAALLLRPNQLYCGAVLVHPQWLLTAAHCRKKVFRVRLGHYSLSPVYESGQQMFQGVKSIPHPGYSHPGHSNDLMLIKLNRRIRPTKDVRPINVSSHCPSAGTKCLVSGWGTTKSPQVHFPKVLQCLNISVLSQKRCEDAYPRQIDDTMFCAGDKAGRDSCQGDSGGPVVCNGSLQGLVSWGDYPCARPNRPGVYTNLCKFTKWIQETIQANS
FXIa inh 1536 = factor XIa (human) inhibition; purified FXIa, Boc-Glu-Ala-Arg-AMC fluorogenic substrate; actives 0.14% (n = 220,000); P03951; inhibition, % at 5 µM;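 active means inhibition of at least 40%; inactive means inhibition below 40%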;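 further: fluorescence of freed AMC excited at 355 nm; 0% = enzyme without compound and 100% = no enzyme blank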
FXIIa inh = factor XIIa (human) inhibition. P00748. purified FXIIa, Boc-QGR-AMC fluorogenic substrate, 2 h. actives 0.3% (n = 220,000). inhibition, % at 5 µM; in the data active means inhibition above about 40%;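 further: 0% = enzyme with no compound and 100% = blank without enzyme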
AHR activator = activates the human aryl hydrocarbon receptor; P35869; activation, % at 5 µM; actives 2.5% (n = 320,000); AHR-responsive luciferase reporter cells, luminescence; in the data active means activation above about 47%;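 further: 0% = vehicle wells and 100% = reference agonist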
An asterisk follows results filed as active; · = no result given.

SMILES | Thrombin inh | STAT3 act | hK5 inh | FXIa inh 1536 | FXIIa inh | AHR activator
Cc1ccc(NC(=O)c2cc([N+](=O)[O-])ccc2N2CCCC2)cc1 | -2 | 98 | -1 | -3 | 1 | 30
Cc1ccc(N2CCC(N3CCN(C4CCCCC4)C(CCO)C3)CC2)cc1 (stereo unspecified) | -7 | 107 | · | -2 | 5 | 2
Cc1ccc(C)c(NC(=O)CN(C)C(=O)c2cc([N+](=O)[O-])ccc2N2CCOCC2)c1 | · | · | · | · | · | 0
CCn1cc(/C=N\NC(=O)C2(C)CC2(Cl)Cl)c(C)n1 (stereo unspecified) | -1 | 106 | -8 | 2 | 8 | 0
CCCC(=O)Nc1ccc(Cl)c(NC(=S)NC(=O)c2ccco2)c1 | -7 | 78 | -8 | 5 | 17 | 53*
COCCNc1nnc(SCC(=O)NNC(=O)c2ccc([N+](=O)[O-])cc2)s1 | · | · | · | · | · | -1
COCCn1nnnc1CN1CCC(Cc2ccccc2)CC1 | -2 | 93 | 14 | 8 | 13 | -1
COc1ccc(Nc2cccc3ccccc23)cc1 | · | · | · | · | · | 77*
Cc1c(C#N)c(=O)c(-[n+]2ccccc2)c([S-])n1-c1ccc(Cl)cc1 | -3 | · | -3 | -3 | 2 | 4
O=C(Cn1cnc2ccccc2c1=O)Nc1ccc(S(=O)(=O)N2CCOCC2)cc1 | -7 | 101 | 0 | -3 | 5 | 47*
O=C(c1ccc2c(c1)OCO2)C1CCCN(Cc2cccn2-c2cccnc2)C1 (stereo unspecified) | -3 | 108 | · | 4 | 6 | 49*
O=C(Nc1nc(-c2ccccc2)ns1)c1cccs1 | 4 | 95 | -13 | -3 | 11 | 106*
COC(=O)C(C(=O)OC)C(c1ccccc1)C(C(=O)c1ccccc1)[N+](=O)[O-] (stereo unspecified) | -13 | · | -2 | -2 | 3 | -3
CCn1c([N+](=O)[O-])nc2c1c(=O)[nH]c(=O)n2C | -6 | 97 | -3 | -6 | 8 | ·
Cc1cc(C)n2nc(SCC(=O)N3CCc4ccccc43)nc2n1 | -3 | 95 | -2 | -2 | 9 | 38
COc1ccc(-n2c(=O)c3c4c(sc3n3c(=S)[nH]nc23)CCCC4)cc1 | -2 | 107 | -13 | 19 | 18 | -1
COc1ccc(/C=N/Nc2nncc3ccccc23)cc1 | -10 | 45 | -4 | 1 | 4 | 48*
O=C(NNC(=O)c1ccccc1OCc1ccccc1)c1ccccc1F | · | · | · | · | · | 53*
COc1ccc(Nc2cc(Nc3cc(OC)c(OC)c(OC)c3)ncn2)cc1 | · | · | · | · | · | 59*
COc1cccc(OC)c1C(=O)Nc1nnc(-c2ccc(F)cc2)s1 | · | · | · | · | · | 74*
CN(CC(=O)Nc1cccc(F)c1)C(=O)CCNC(=O)c1ccco1 | · | · | · | · | · | 4
O=C(Nc1ccc(F)c(Cl)c1)C1CCCN(c2cnccn2)C1 (stereo unspecified) | · | · | · | · | · | 73*
O=c1[nH]c2ccc(Cl)cc2c(-c2ccccc2)c1CN1CCOCC1 | 2 | 94 | -1 | -1 | 15 | 6
CC(=O)c1c(C)[nH]c(C(=O)NNC(=O)COc2ccc(Cl)cc2C)c1C | · | · | · | · | · | 1
COc1cc2c(cc1OC)/C(=C/C(=O)c1cccc([N+](=O)[O-])c1)NCC2 | · | · | · | · | · | 79*
SMILES | Thrombin inh | STAT3 act | hK5 inh | FXIa inh 1536 | FXIIa inh | AHR activator
CSc1ccc(-c2cc(=O)c3ccccc3o2)cc1 | 0 | 141* | -11 | -10 | -10 | 38
COC(=O)c1sccc1NC(=O)c1cccc(OC)c1 | 0 | 135* | -34 | 2 | 14 | 24
O=C(NCC1CCCO1)C(=O)N/N=C/c1c(F)cccc1Cl (stereo unspecified) | · | · | · | · | · | -2
O=C(Nc1ccc(Cl)cc1)Nc1ccccc1Sc1ncc([N+](=O)[O-])s1 | 0 | · | 3 | 1 | 5 | 66*
COC(=O)N/N=C/c1ccc(-c2cccc(Cl)c2)o1 | -2 | 89 | -21 | 5 | 6 | 5
CC1CCN(CC(=O)Nc2ccc(N3CCCCCC3)cc2)CC1 | 2 | 108 | 0 | -6 | 3 | 2
Cc1ccc(S(=O)(=O)Nc2ccccc2F)cc1C(=O)NNC(=O)c1ccccc1O | · | · | · | · | · | 14
CCCn1c(SCC(=O)NC2CCCC2)nnc1-c1cccnc1 | · | · | · | · | · | 0
O=c1[nH]c(/C=C/c2cccc3ccccc23)nc2ccccc12 | 22 | 89 | 38 | 29 | 29 | 56*
O=[N+]([O-])c1ccccc1/C=N/Nc1nc(N2CCCC2)nc(N2CCCC2)n1 | · | 99 | 2 | 6 | 7 | 51*
Cc1ccc(/C=N/Nc2ccccn2)s1 | · | · | · | · | · | 49*
COc1cccc(C(=O)NN2CC(O)=C(c3nc(C)cs3)C2=N)c1 | 0 | · | -11 | -9 | 5 | 53*
Cc1ccc(C)c(NC(=O)Cn2nnc(C(=O)Nc3c(C)cccc3C)c2N)c1 | 5 | 99 | 52* | -2 | 13 | 1
Cc1ccnc(NC(=O)/C=C/c2ccccc2[N+](=O)[O-])c1 | -1 | 71 | -1 | -2 | 6 | 72*
CCOc1ccc(NC(=O)NC(=O)N(C)S(=O)(=O)c2ccc(C)cc2)cc1 | 5 | 83 | -5 | -1 | 6 | 2
Cc1ccccc1NC(=O)NCc1ccccn1 | · | · | · | · | · | -2
Cc1cccc(-c2cc3nc(C)cc(NCCCn4ccnc4)n3n2)c1 | -2 | 99 | -6 | -1 | 9 | 48*
Cc1cc(C)nc(N2CCCC(C(=O)Nc3ccc4c(c3)OCO4)C2)n1 (stereo unspecified) | -8 | 103 | 4 | -9 | -2 | 49*
Cc1cc(C(=O)COC(=O)c2ccc[nH]c2=O)c(C)n1CCc1ccc(F)cc1 | · | 99 | 44* | 24 | 29 | 41
CCOc1ccccc1NC(=O)CSc1nnc2ccc(-c3cccnc3)nn12 | 2 | 96 | 3 | 3 | 9 | 49*
CC1=[N+](CC(=O)c2ccccc2)CCn2cccc21 | -8 | 121 | -3 | -2 | 5 | 47*
CC(C)NC(=O)CN1CCN(Cc2nc(C(c3ccccc3)c3ccccc3)no2)CC1 | -10 | 105 | -3 | -3 | 3 | 0
CCn1c(/C=C/c2ccccc2)nc2ccccc2c1=O | -6 | 91 | 3 | -3 | 5 | 79*
COc1cc(C(=O)Nc2ccc(Nc3ccccc3)cc2)cc(OC)c1OC | · | · | · | · | · | 1
Cc1ccccc1NC(=O)CSc1nc2ccccc2o1 | 15 | 94 | 51* | 15 | 5 | -2
CCCCn1c(-c2cccs2)nc2nc3ccccc3nc21 | -12 | 108 | -238 | -8 | -6 | 25
COc1ccc(Cl)cc1Nc1cc(C)nc2nc(C)nn12 | 2 | 93 | -7 | 7 | 12 | 71*
CCS(=O)(=O)N1CCC(C(=O)Oc2ccc(C)c(C)c2)CC1 | · | · | · | · | · | 0
O=C(Nc1ccc(F)c([N+](=O)[O-])c1)c1ccc2c(c1)C(=O)OC2=O | -1 | · | -42 | -9 | 6 | ·
CSc1nc(-c2ccccc2)nn1C(=O)c1ccc(Cl)cc1 | 84* | 102 | 68* | 20 | 17 | 2
